Measured values reported in ChEMBL document CHEMBL1687724, “Roles of NF-kappaB activation and peroxisome proliferator-activated receptor gamma inhibition in the effect of rifampin on inducible nitric oxide synthase transcription in human lung epithelial cells” (Antimicrob Agents Chemother, 2009).
Calls of active or inactive are those of the source. No cut-off for these calls is given here.

Tests used:
A549 [1] = assay: Effect on STAT-1 phosphorylation in human A549 cells assessed as increase in IL1-beta, TNF-alpha and IFN-gamma-induced phosphorylation at 50 ug/ml after 15 to 30 mins by Western immunoblotting analysis; assay type: functional, cell-based
How it was run: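 A549 cells starved 24 h in serum- and antibiotic-free medium, treated with cytokine mix (IL-1β, TNF-α, IFN-γ) ± rifampin; total lysates immunoblotted (10% SDS-PAGE, PVDF) with rabbit anti-phospho-STAT-1; ECL detection with densitometry.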

A549 [2] = assay: Effect on p38 phosphorylation in human A549 cells assessed as increase in IL1-beta, TNF-alpha and IFN-gamma-induced phosphorylation at 50 ug/ml after 15 to 30 mins by Western immunoblotting analysis; assay type: functional, cell-based
How it was run: (§1)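 A549 cells serum/antibiotic-starved 24 h, then given cytokine mix (IL-1β, TNF-α, IFN-γ) with or without rifampin (50 μg/ml); total lysates at 15, 30, 60 min; 20–30 μg protein on 10% SDS-PAGE, immunoblotted for phospho-ERK1/2, phospho-JNK, phospho-p38 and total forms; ECL detection, densitometry.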

A549 [3] = assay: Effect on JNK phosphorylation in human A549 cells assessed as increase in IL1-beta, TNF-alpha and IFN-gamma-induced phosphorylation at 50 ug/ml after 15 to 30 mins by Western immunoblotting analysis; assay type: functional, cell-based; how it was run: as §1
A549 [4] = assay: Effect on ERK1/2 phosphorylation in human A549 cells assessed as increase in IL1-beta, TNF-alpha and IFN-gamma-induced phosphorylation at 50 ug/ml after 15 to 30 mins by Western immunoblotting analysis; assay type: functional, cell-based; how it was run: as §1
[5] = biological target: Nitric oxide synthase, inducible (Homo sapiens) (UniProt P35228); assay: Effect on iNOS in human A549 cells assessed as increase in iNOS mRNA expression at 50 ug/ml after 19 hrs by TaqMan real-time RT-PCR relative to control; assay type: cell-based
How it was run: (§2)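 A549 cells starved 24 h, then 19 h with cytokine mix (100 ng/ml each) ± rifampin 10 or 50 μg/ml (DMSO stock diluted ≥1:1,000); 2 μg total RNA reverse transcribed (random hexamers), iNOS by TaqMan real-time RT-PCR normalized to β-actin; medium-only control set to 1; four experiments, mean ± SEM.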

A549 [6] = assay: Induction of iNOS expression in human A549 cells at 25 to 50 ug/ml by Western blot analysis in presence of IFN-gamma; assay type: functional, cell-based
How it was run: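 A549 cells starved 24 h, then given rifampin with IFN-γ, each agent alone, or cytokine mix; total cell extracts prepared 20 h after stimulation and immunoblotted with rabbit anti-iNOS, ECL detection.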

A549 [7] = assay: Induction of iNOS expression in human A549 cells at 25 to 50 ug/ml by Western blot analysis; assay type: functional, cell-based
A549 [8] = assay: Induction of NF-kappaB activation in human A549 cells assessed as fold increase in NF-kappaB/DNA binding at 50 ug/ml by electrophoretic mobility shift assay; assay type: functional, cell-based
How it was run: (§3)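 Nuclear extracts from A549 cells 2 h after cytokine mix (IL-1β, TNF-α, IFN-γ) ± rifampin 50 μg/ml; 2 μl extract bound to biotin-labeled NF-κB consensus probe, 5% native PAGE in TBE, streptavidin-HRP chemiluminescence; specificity checked with cold NF-κB oligonucleotide.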

A549 [9] = assay: Induction of NF-kappaB activation in IL1-beta, TNF-alpha and IFN-gamma-stimulated human A549 cells assessed as fold increase in NF-kappaB/DNA binding at 50 ug/ml by electrophoretic mobility shift assay; assay type: functional; how it was run: as §3
A549 [10] = assay: Effect on NF-kappaB activation in human A549 cells assessed as degradation of inhibitory subunit IkappaB after 30 mins at 50 ug/ml by Western blot analysis; assay type: functional, cell-based
How it was run: (§4)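 A549 cells (2 × 10⁶/dish) starved 24 h, then exposed to cytokine mix (100 ng/ml each) ± rifampin 50 μg/ml, or rifampin alone; lysates taken over time (30 min to 3 h), 20–30 μg protein immunoblotted for IκB, ECL detection, densitometry; three experiments.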

A549 [11] = assay: Effect on NF-kappaB activation in 100 ng/ml IL-1beta, TNF-alpha and IFN-gamma-stimulated human A549 cells assessed as degradation of inhibitory subunit IkappaB measured upto 3 hrs at 50 ug/ml by Western blot analysis; assay type: functional, cell-based; how it was run: as §4
A549 [12] = assay: Effect on NF-kappaB activation in 100 ng/ml IL-1beta, TNF-alpha and IFN-gamma-stimulated human A549 cells assessed as degradation of inhibitory subunit IkappaB at 50 ug/ml by Western blot analysis; assay type: functional, cell-based; how it was run: as §4
A549 [13] = assay: Effect on iNOS expression in human A549 cells assessed as fold increase in 100 ng/ml IL1-beta, TNF-alpha and IFN-gamma-stimulated iNOS mRNA expression at 50 ug/ml after 19 hrs by TaqMan real-time RT-PCR relative to control; assay type: functional; how it was run: as §2
A549 [14] = assay: Effect on iNOS expression in human A549 cells assessed as fold increase in 100 ng/ml IL1-beta, TNF-alpha and IFN-gamma-stimulated iNOS mRNA expression at 10 ug/ml after 19 hrs by TaqMan real-time RT-PCR relative to control; assay type: functional; how it was run: as §2
A549 [15] = assay: Reduction in PPARgamma expression in human A549 cells assessed as increase in 100 ng/ml IL1-beta, TNF-alpha and IFN-gamma-induced PPARgamma down regulation normalized to beta-actin expression level at 50 ug/ml by Western blot analysis; assay type: functional, cell-based
How it was run: (§5)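 A549 cells starved 24 h, then 24 h with medium, cytokine mix (100 ng/ml each), or mix plus graded rifampin; whole-cell extracts immunoblotted with mouse anti-PPARγ, signal normalized to β-actin by densitometry; five experiments, mean ± SEM, unpaired t test.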

A549 [16] = assay: Effect on PPARgamma expression in human A549 cells assessed as decrease in PPARgamma expression normalized to beta-actin expression level at 50 ug/ml by Western blot analysis; assay type: functional, cell-based; how it was run: as §5
HT-29 = assay: Effect on iNOS expression in human HT-29 cells assessed as increase in 100 ng/ml IL1-beta, TNF-alpha and IFN-gamma-stimulated iNOS […] expression normalized to beta-actin expression level at 10 to 50 ug/ml after 24 hrs by Western blot analysis; assay type: functional, cell-based
DLD-1 = assay: Effect on iNOS expression in human DLD1 cells assessed as increase in 100 ng/ml IL1-beta, TNF-alpha and IFN-gamma-stimulated iNOS […] expression normalized to beta-actin expression level at 10 to 50 ug/ml after 24 hrs by Western blot analysis; assay type: functional, cell-based
[17] = Cmax in serum of human patient undergoing fibre-optic bronchoscopy at 600 mg, po administered as single dose; assay type: ADME, organism-based; parameters: dose 600 mg, route oral

Nitric oxide synthase, inducible (Homo sapiens), sequence (P35228 whole entry): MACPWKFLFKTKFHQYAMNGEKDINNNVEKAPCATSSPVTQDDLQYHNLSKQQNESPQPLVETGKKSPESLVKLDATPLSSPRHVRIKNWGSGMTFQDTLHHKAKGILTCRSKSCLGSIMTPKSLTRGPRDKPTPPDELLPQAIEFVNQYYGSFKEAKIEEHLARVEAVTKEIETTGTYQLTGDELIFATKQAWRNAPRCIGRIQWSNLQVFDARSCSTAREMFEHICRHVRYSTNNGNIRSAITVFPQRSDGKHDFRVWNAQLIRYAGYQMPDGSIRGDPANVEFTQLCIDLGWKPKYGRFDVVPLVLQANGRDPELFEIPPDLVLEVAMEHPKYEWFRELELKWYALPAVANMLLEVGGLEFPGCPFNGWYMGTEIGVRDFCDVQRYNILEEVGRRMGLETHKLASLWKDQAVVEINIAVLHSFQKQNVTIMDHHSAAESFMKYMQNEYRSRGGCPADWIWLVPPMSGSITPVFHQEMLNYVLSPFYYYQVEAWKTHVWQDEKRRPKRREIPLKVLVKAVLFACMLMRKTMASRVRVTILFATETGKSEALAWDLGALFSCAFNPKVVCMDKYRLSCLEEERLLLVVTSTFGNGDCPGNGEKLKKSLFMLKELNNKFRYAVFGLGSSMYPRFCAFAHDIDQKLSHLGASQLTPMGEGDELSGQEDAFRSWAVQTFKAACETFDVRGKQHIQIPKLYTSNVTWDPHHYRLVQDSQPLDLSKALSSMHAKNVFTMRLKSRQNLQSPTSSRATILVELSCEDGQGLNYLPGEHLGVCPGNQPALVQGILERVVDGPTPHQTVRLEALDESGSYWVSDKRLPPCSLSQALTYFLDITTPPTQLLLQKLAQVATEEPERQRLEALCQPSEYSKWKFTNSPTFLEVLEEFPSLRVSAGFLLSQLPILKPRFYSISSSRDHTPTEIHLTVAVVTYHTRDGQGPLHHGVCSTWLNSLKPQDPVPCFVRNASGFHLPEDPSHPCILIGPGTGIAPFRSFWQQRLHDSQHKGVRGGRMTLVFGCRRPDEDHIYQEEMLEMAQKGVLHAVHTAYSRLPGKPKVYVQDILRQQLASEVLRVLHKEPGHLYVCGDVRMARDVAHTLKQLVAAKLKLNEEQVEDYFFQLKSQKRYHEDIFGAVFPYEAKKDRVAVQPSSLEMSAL

Activity [5]: inactive | Cmax [17]: 15 µg/mL
SMILES: CO[C@H]1/C=C/O[C@@]2(C)Oc3c(C)c(O)c4c(O)c(c(/C=N/N5CCN(C)CC5)c(O)c4c3C2=O)NC(=O)/C(C)=C\C=C\[C@H](C)[C@H](O)[C@@H](C)[C@@H](O)[C@@H](C)[C@H](OC(C)=O)[C@@H]1C [RIFAMPIN]
Activity (A549 [1]): inactive | Activity (A549 [2]): inactive | Activity (A549 [3]): inactive | Activity (A549 [4]): inactive | Activity (A549 [6]): Active | Activity (A549 [7]): inactive | Activity (A549 [8]): Active | fold change (FC) (A549 [9]): 2.1 | Activity (A549 [10]): Active | Activity (A549 [11]): Active | Activity (A549 [12]): Active | fold change (FC) (A549 [13]): 4 | fold change (FC) (A549 [14]): 1.9 | Activity (A549 [15]): Active | Activity (A549 [16]): inactive | Activity (HT-29): Dose-dependent effect | Activity (DLD-1): inactive
